# Data from ChEMBL document CHEMBL1255404, “Spread of OXA-48-encoding plasmid in Turkey and beyond” (2010).
# Experiments:
# Assay type in all cases: functional
# Escherichia coli [1] = experiment: Antimicrobial activity against Escherichia coli isolate J53 harboring pE containing beta-lactamase OXA-48 located within transposon Tn1999.2 by Etest method
# Procedure, shortened: (§1)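 β-Lactam MICs read with Etest strips. Strains are E. coli J53 recipient and J53 transconjugants carrying OXA-48-positive plasmids recovered from clinical enterobacterial isolates.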
# Klebsiella pneumoniae [2] = experiment: Antimicrobial activity against Klebsiella pneumoniae isolate KpB expressing OXA-48 and CTX-M-15 by Etest method
# Enterobacter cloacae [3] = experiment: Antimicrobial activity against Enterobacter cloacae isolate 1 expressing beta-lactamase OXA-48 and SHV-5 by Etest method
# Escherichia coli [4] = experiment: Antimicrobial activity against Escherichia coli isolate J53 harboring pA-1 containing beta-lactamase OXA-48 located within transposon Tn1999 by Etest method; procedure, shortened: as §1
# Klebsiella pneumoniae [5] = experiment: Antimicrobial activity against Klebsiella pneumoniae isolate Kp5A expressing beta-lactamase OXA-48 and SHV-5 by Etest method
# Citrobacter freundii = experiment: Antimicrobial activity against Citrobacter freundii isolate expressing beta-lactamase OXA-48 by Etest method
# Escherichia coli [6] = experiment: Antimicrobial activity against Escherichia coli isolate J53 harboring p6A containing beta-lactamase OXA-48 located within transposon Tn1999 by Etest method; procedure, shortened: as §1
# Escherichia coli [7] = experiment: Antimicrobial activity against Escherichia coli isolate J53 harboring pEnc2 containing beta-lactamase OXA-48 located within transposon Tn1999 by Etest method; procedure, shortened: as §1
# Klebsiella pneumoniae [8] = experiment: Antimicrobial activity against Klebsiella pneumoniae isolate KpI-1 expressing beta-lactamase OXA-48 and CTX-M-15 by Etest method
# Escherichia coli [9] = experiment: Antimicrobial activity against Escherichia coli isolate J53 harboring p7A containing beta-lactamase OXA-48 located within transposon Tn1999 by Etest method; procedure, shortened: as §1
# Escherichia coli [10] = experiment: Antimicrobial activity against Escherichia coli isolate J53 harboring pCF containing beta-lactamase OXA-48 located within transposon Tn1999 by Etest method; procedure, shortened: as §1
# Klebsiella pneumoniae [11] = experiment: Antimicrobial activity against Klebsiella pneumoniae isolate Kp11978 expressing beta-lactamase OXA-48, SHV-2a and TEM-1 by Etest method
# Escherichia coli [12] = experiment: Antimicrobial activity against Escherichia coli isolate J53 harboring pEcA containing beta-lactamase OXA-48 located within transposon Tn1999.2 by Etest method; procedure, shortened: as §1
# Enterobacter cloacae [13] = experiment: Antimicrobial activity against Enterobacter cloacae isolate 2 expressing beta-lactamase OXA-48 and SHV-5 by Etest method
# Escherichia coli [14] = experiment: Antimicrobial activity against Escherichia coli isolate J53 harboring pEnc1 containing beta-lactamase OXA-48 located within transposon Tn1999 by Etest method; procedure, shortened: as §1
# Escherichia coli [15] = experiment: Antimicrobial activity against Escherichia coli isolate TOP10 by Etest method
# Procedure, shortened: (§2)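 β-Lactam MICs read with Etest strips. Strains are E. coli TOP10 host and TOP10 transformants made with plasmid DNA extract when conjugation failed. Transformants were selected on LB agar with ticarcillin 50 μg/ml.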
# Klebsiella pneumoniae [16] = experiment: Antimicrobial activity against Klebsiella pneumoniae isolate KpE expressing beta-lactamase OXA-48 and CTX-M-15 by Etest method
# Escherichia coli [17] = experiment: Antimicrobial activity against Escherichia coli isolate J53 harboring p5A containing beta-lactamase OXA-48 located within transposon Tn1999 by Etest method; procedure, shortened: as §1
# Escherichia coli [18] = experiment: Antimicrobial activity against Escherichia coli isolate J53 harboring pBEL containing beta-lactamase OXA-48 located within transposon Tn1999.2 by Etest method; procedure, shortened: as §1
# Klebsiella pneumoniae [19] = experiment: Antimicrobial activity against Klebsiella pneumoniae isolate KpL expressing beta-lactamase OXA-48 by Etest method
# Providencia rettgeri = experiment: Antimicrobial activity against Providencia rettgeri isolate expressing beta-lactamase OXA-48 and TEM-101 by Etest method
# Escherichia coli [20] = experiment: Antimicrobial activity against Escherichia coli isolate J53 harboring p3A containing beta-lactamase OXA-48 located within transposon Tn1999 by Etest method; procedure, shortened: as §1
# Klebsiella pneumoniae [21] = experiment: Antimicrobial activity against Klebsiella pneumoniae isolate KpBIC expressing beta-lactamase OXA-48 by Etest method
# Procedure, shortened: (§3)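 MICs of β-lactams read from Etest strips. The test organisms are carbapenem-resistant, OXA-48-positive clinical Enterobacteriaceae isolates recovered from Turkey, Lebanon, Egypt, France and Belgium.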
# Escherichia coli [22] = experiment: Antimicrobial activity against Escherichia coli isolate J53 harboring pL containing beta-lactamase OXA-48 located within transposon Tn1999.2 by Etest method; procedure, shortened: as §1
# Escherichia coli [23] = experiment: Antimicrobial activity against Escherichia coli isolate J53 harboring p4A containing beta-lactamase OXA-48 located within transposon Tn1999 by Etest method; procedure, shortened: as §1
# Escherichia coli [24] = experiment: Antimicrobial activity against Escherichia coli isolate J53 by Etest method; procedure, shortened: as §1
# Klebsiella pneumoniae [25] = experiment: Antimicrobial activity against Klebsiella pneumoniae isolate KpBEL expressing beta-lactamase OXA-48 by Etest method; procedure, shortened: as §3
# Escherichia coli [26] = experiment: Antimicrobial activity against Escherichia coli isolate TOP10 harboring pBIC containing beta-lactamase OXA-48 located within transposon Tn1999.2 by Etest method; procedure, shortened: as §2
# Escherichia coli [27] = experiment: Antimicrobial activity against Escherichia coli isolate J53 harboring pI-2 containing beta-lactamase OXA-48 located within transposon Tn1999.2 by Etest method; procedure, shortened: as §1
# Escherichia coli [28] = experiment: Antimicrobial activity against Escherichia coli isolate TOP10 harboring pPR containing beta-lactamase and TEM-101 by Etest method; procedure, shortened: as §2
# Klebsiella pneumoniae [29] = experiment: Antimicrobial activity against Klebsiella pneumoniae isolate Kp7A expressing beta-lactamase OXA-48 by Etest method; procedure, shortened: as §3
# Klebsiella pneumoniae [30] = experiment: Antimicrobial activity against Klebsiella pneumoniae isolate KpI-2 expressing beta-lactamase OXA-48 and CTX-M-15 by Etest method
# Escherichia coli [31] = experiment: Antimicrobial activity against Escherichia coli isolate J53 harboring pI-1 containing beta-lactamase OXA-48 located within transposon Tn1999.2 by Etest method; procedure, shortened: as §1
# Escherichia coli [32] = experiment: Antimicrobial activity against Escherichia coli isolate A expressing beta-lactamase OXA-48 and TEM-150 by Etest method
# Escherichia coli [33] = experiment: Antimicrobial activity against Escherichia coli isolate J53 harboring pBb containing beta-lactamase OXA-48 located within transposon Tn1999.2 by Etest method; procedure, shortened: as §1
# Klebsiella pneumoniae [34] = experiment: Antimicrobial activity against Klebsiella pneumoniae isolate Kp3A expressing beta-lactamase OXA-48 by Etest method; procedure, shortened: as §3
# Klebsiella pneumoniae [35] = experiment: Antimicrobial activity against Klebsiella pneumoniae isolate Kp6A expressing beta-lactamase OXA-48 and TEM-150 by Etest method
# Klebsiella pneumoniae [36] = experiment: Antimicrobial activity against Klebsiella pneumoniae isolate Kp4A expressing beta-lactamase OXA-48 and CTX-M-15 by Etest method
Compound,MIC (Escherichia coli [1]) [µg/mL],MIC (Klebsiella pneumoniae [2]) [µg/mL],MIC (Enterobacter cloacae [3]) [µg/mL],MIC (Escherichia coli [4]) [µg/mL],MIC (Klebsiella pneumoniae [5]) [µg/mL],MIC (Citrobacter freundii) [µg/mL],MIC (Escherichia coli [6]) [µg/mL],MIC (Escherichia coli [7]) [µg/mL],MIC (Klebsiella pneumoniae [8]) [µg/mL],MIC (Escherichia coli [9]) [µg/mL],MIC (Escherichia coli [10]) [µg/mL],MIC (Klebsiella pneumoniae [11]) [µg/mL],MIC (Escherichia coli [12]) [µg/mL],MIC (Enterobacter cloacae [13]) [µg/mL],MIC (Escherichia coli [14]) [µg/mL],MIC (Escherichia coli [15]) [µg/mL],MIC (Klebsiella pneumoniae [16]) [µg/mL],MIC (Escherichia coli [17]) [µg/mL],MIC (Escherichia coli [18]) [µg/mL],MIC (Klebsiella pneumoniae [19]) [µg/mL],other results
CCN1CCN(C(=O)N[C@@H](C(=O)N[C@@H]2C(=O)N3[C@@H]2SC(C)(C)[C@@H]3C(=O)O)c2ccccc2)C(=O)C1=O [PIPERACILLIN],512,> 512,> 512,8,> 512,> 512,> 512,> 512,> 512,> 512,> 512,> 512,128,> 512,> 512,2,> 512,> 512,128,96,MIC (Providencia rettgeri): > 256 µg/mL; MIC (Escherichia coli [20]): 512 µg/mL; MIC (Klebsiella pneumoniae [21]): > 512 µg/mL; MIC (Escherichia coli [22]): 64 µg/mL; MIC (Escherichia coli [23]): > 512 µg/mL; MIC (Escherichia coli [24]): 1 µg/mL; MIC (Klebsiella pneumoniae [25]): > 256 µg/mL; MIC (Escherichia coli [26]): > 512 µg/mL; MIC (Escherichia coli [27]): 512 µg/mL; MIC (Escherichia coli [28]): 128 µg/mL; MIC (Klebsiella pneumoniae [29]): > 512 µg/mL; MIC (Klebsiella pneumoniae [30]): > 512 µg/mL; MIC (Escherichia coli [31]): 512 µg/mL; MIC (Escherichia coli [32]): > 256 µg/mL; MIC (Escherichia coli [33]): > 512 µg/mL; MIC (Klebsiella pneumoniae [34]): > 512 µg/mL; MIC (Klebsiella pneumoniae [35]): > 512 µg/mL; MIC (Klebsiella pneumoniae [36]): > 512 µg/mL
CC(C)(O/N=C(\C(=O)N[C@@H]1C(=O)N2C(C(=O)[O-])=C(C[n+]3ccccc3)CS[C@H]12)c1csc(N)n1)C(=O)O [CEFTAZIDIME],0.12,> 512,> 512,0.12,512,512,0.12,0.75,512,0.12,0.75,512,0.75,32,0.75,0.06,512,0.12,0.75,0.75,MIC (Providencia rettgeri): 512 µg/mL; MIC (Escherichia coli [20]): 0.25 µg/mL; MIC (Klebsiella pneumoniae [21]): 0.12 µg/mL; MIC (Escherichia coli [22]): 0.75 µg/mL; MIC (Escherichia coli [23]): 0.12 µg/mL; MIC (Escherichia coli [24]): 0.06 µg/mL; MIC (Klebsiella pneumoniae [25]): 1 µg/mL; MIC (Escherichia coli [26]): 0.12 µg/mL; MIC (Escherichia coli [27]): 0.12 µg/mL; MIC (Escherichia coli [28]): 512 µg/mL; MIC (Klebsiella pneumoniae [29]): 0.12 µg/mL; MIC (Klebsiella pneumoniae [30]): 512 µg/mL; MIC (Escherichia coli [31]): 0.12 µg/mL; MIC (Escherichia coli [32]): 512 µg/mL; MIC (Escherichia coli [33]): 1 µg/mL; MIC (Klebsiella pneumoniae [34]): 0.25 µg/mL; MIC (Klebsiella pneumoniae [35]): 512 µg/mL; MIC (Klebsiella pneumoniae [36]): 512 µg/mL
CC(=O)OCC1=C(C(=O)O)N2C(=O)[C@@H](NC(=O)Cc3cccs3)[C@H]2SC1 [CEPHALOTHIN],16,> 512,> 512,0.5,> 512,> 512,16,16,> 512,16,> 512,> 512,16,> 512,16,4,> 512,16,16,32,MIC (Providencia rettgeri): > 512 µg/mL; MIC (Escherichia coli [20]): 16 µg/mL; MIC (Klebsiella pneumoniae [21]): > 512 µg/mL; MIC (Escherichia coli [22]): 8 µg/mL; MIC (Escherichia coli [23]): 16 µg/mL; MIC (Escherichia coli [24]): 4 µg/mL; MIC (Klebsiella pneumoniae [25]): 16 µg/mL; MIC (Escherichia coli [26]): 16 µg/mL; MIC (Escherichia coli [27]): 16 µg/mL; MIC (Escherichia coli [28]): 16 µg/mL; MIC (Klebsiella pneumoniae [29]): > 512 µg/mL; MIC (Klebsiella pneumoniae [30]): > 512 µg/mL; MIC (Escherichia coli [31]): 16 µg/mL; MIC (Escherichia coli [32]): > 512 µg/mL; MIC (Escherichia coli [33]): 16 µg/mL; MIC (Klebsiella pneumoniae [34]): > 512 µg/mL; MIC (Klebsiella pneumoniae [35]): > 512 µg/mL; MIC (Klebsiella pneumoniae [36]): > 512 µg/mL
